ChEMBL document CHEMBL4477170, “Tricyclic Acylphloroglucinols from Hypericum lanceolatum and Regioselective Synthesis of Selancins A and B” (J Nat Prod, 2016)
Activity calls are given as the source filed them. No cut-off for these calls is given here.

What was measured:
HT-29 = assay: Cytotoxicity against human HT-29 cells assessed as cell growth inhibition at 10 uM by XTT assay; assay type: functional, cell-based
Summary of the method: (§1)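 Modified XTT assay on HT-29 colon and PC-3 prostate cancer cell lines, measuring growth inhibition; isolated compounds tested up to 10 μM.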

PC-3 = assay: Cytotoxicity against human PC3 cells assessed as cell growth inhibition at 10 uM by XTT assay; assay type: functional, cell-based; summary of the method: as §1

Compound	growth inhibition (GI) (HT-29)	growth inhibition (GI) (PC-3)
CC(C)C(=O)c1c(O)c2c(c3c1OC(C)(C)C=C3)OC(C)(C)C=C2	inactive	inactive
CC(C)C(=O)c1c(O)c2c(c3c1OC(C)(C)C=C3)OC(C)(C)[C@@H](O)C2=O	inactive	inactive
CC[C@H](C)C(=O)c1c(O)c2c(c3c1OC(C)(C)C=C3)OC(C)(C)C=C2	inactive	inactive
CC[C@H](C)C(=O)c1c(O)c2c(c3c1OC(C)(C)C=C3)OC(C)(C)[C@@H](O)C2=O	inactive	inactive
CC(C)C(=O)c1c(O)c2c(c3c1OC(C)(C)C(O)C3)OC(C)(C)C=C2 (stereo not drawn)	inactive	inactive
CC[C@H](C)C(=O)c1c(O)c2c(c3c1OC(C)(C)C=C3)OC(C)(C)[C@H](O)C2	inactive	inactive
CC[C@H](C)C(=O)c1c(O)c2c(c3c1OC(C)(C)C(O)C3)OC(C)(C)C=C2 (stereo partly drawn)	inactive	inactive
CC(C)C(=O)c1c(O)c2c(c3c1OC(C)(C)C=C3)OC(C)(C)[C@H](O)[C@@H]2O (relative stereo)	inactive	inactive
CC(C)=CCC/C(C)=C/COc1cc(O)c2c(c1)C(=O)c1cc(C)cc(O)c1C2=O	inactive	inactive
